Test results: ChEMBL document CHEMBL1127317 (J Med Chem, 1994)

Columns and labels:
Type in all cases: ADME
[1] = The observed pseudo-first-order rate constants of compound for cyclization reaction at pH 2.4
How it was run: (§1)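 Amines generated from the 2-nitroaryl amides, incubated at 37 °C in aqueous buffer of ionic strength 0.01 M. Cyclization followed at the same time by UV/vis spectrophotometry in thermostated stoppered cuvettes and by C-18 reverse-phase HPLC (MeOH/10 mM phosphate pH 7 mobile phase). Runs lasted 4 h at first, extended to about 4 half-lives when product formed. Pseudo-first-order k_obs was taken from first-order loss of amine peak area.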

[2] = The half-life for cyclization reaction at pH 2.4; how it was run: as §1
[3] = The observed pseudo-first-order rate constant of compound for cyclization reaction at pH 2.4; how it was run: as §1
[4] = The half-life for cyclization reaction at pH 6.8; how it was run: as §1
[5] = The observed pseudo-first-order rate constant of compound for cyclization reaction at pH 6.8; how it was run: as §1

| SMILES | K obs [1] [min⁻¹] | half-life [2] [min] | K obs [3] [min⁻¹] | half-life [4] [min] | T1/2 [2] [min] | K obs [5] [min⁻¹] |
| --- | --- | --- | --- | --- | --- | --- |
| COc1ccc(NC(=O)c2cccc3cccc(N)c23)cc1 | 0.11 | 6.3 | – | – | – | – |
| COc1ccc(NC(=O)Cc2ccccc2N)cc1 | – | 260 | 0.0026 | – | – | – |
| CC(=O)c1ccc(NC(=O)C(C)(C)c2ccccc2N)cc1 | – | – | 21 | 35 | 0.033 | 0.02 |
| COc1ccc(NC(=O)C(C)(C)c2ncccc2N)cc1 | – | 8.9 | 0.078 | 530 | – | 0.0013 |
| COc1ccc(NC(=O)C(C)(C)c2ccccc2N)cc1 | – | – | 10 | 72 | 0.07 | 0.0096 |
| CCC(CC)(C(=O)Nc1ccc(OC)cc1)c1ccccc1N | – | 0.43 | 1.64 | 250 | – | 0.028 |
| COc1ccc(NC(=O)CS(=O)(=O)c2c(C)cccc2N)cc1 | – | 1700 | 0.0004 | – | – | – |
| COc1ccc(NC(=O)c2c(C)nn(-c3ccccc3)c2-c2ccccc2N)cc1 | – | 36 | 0.019 | – | – | – |
| Nc1ccccc1CCC(=O)Nc1cnc2ccccc2c1 | – | 32 | 0.022 | – | – | – |
| Nc1ccccc1CC(=O)Nc1cnc2ccccc2c1 | 0.008 | 87 | – | – | – | – |
| COc1ccc(NC(=O)[C@@H]2CCCN2C(=O)c2ccccc2N)cc1 | – | 74 | 0.0094 | – | – | – |
| COc1ccc(NC(=O)Cn2ncc3cccc(N)c32)cc1 | – | 83 | 0.0084 | – | – | – |
| COc1ccc(NC(=O)CCc2ccccc2N)cc1 | – | 58 | 0.012 | – | – | – |
| COc1ccc(NC(=O)C(C)(C)c2cc(C(=O)NCCN(C)C)ccc2N)cc1 | – | 0.27 | 2.58 | 770 | – | 0.0009 |
| CC(C)(C(=O)Nc1ccccc1)c1ccccc1N | – | – | 21 | 35 | 0.033 | 0.02 |
| COc1ccc(N(C)C(=O)C(C)(C)c2ccccc2N)cc1 | – | 0.28 | 2.5 | 800 | – | 0.0009 |
| CN(C)c1ccc(NC(=O)C(C)(C)c2ccccc2N)cc1 | – | – | – | 71 | – | 0.0097 |
| COc1ccc(NC(=O)C(C)c2ccccc2N)cc1 (stereo not given) | – | 16 | 0.043 | – | – | – |
